MC4R antag cAMP – blocks human MC4R cAMP signaling; AID 540295; P32245; 360,000 tested, 0.48% active; MC4R-expressing cells, MTII-stimulated cAMP, LANCE TR-FRET; inhibition, % at 6.5 µM;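 active = inhibition above its plate's cutoff, the mean of tested wells on that plate plus 3 SD, cut at about 29% in these data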;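 also: 0% = Melanotan II alone and 100% = Melanotan II plus saturating MCL0020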
Target sequence (P32245 whole entry, looked up): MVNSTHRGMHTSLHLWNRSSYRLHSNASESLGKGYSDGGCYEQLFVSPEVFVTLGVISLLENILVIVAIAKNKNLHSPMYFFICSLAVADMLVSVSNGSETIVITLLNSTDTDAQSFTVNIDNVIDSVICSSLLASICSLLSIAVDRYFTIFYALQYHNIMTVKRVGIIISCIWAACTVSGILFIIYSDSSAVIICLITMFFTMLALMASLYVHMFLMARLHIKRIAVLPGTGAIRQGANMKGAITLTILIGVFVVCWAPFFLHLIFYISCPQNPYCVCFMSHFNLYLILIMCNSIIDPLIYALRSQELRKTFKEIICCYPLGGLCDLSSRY
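System – human MC4R-expressing U2OS cells · Also added – Melanotan II · Dosing – one concentration, 6.5 µM nominal · Timing – 30-min compound, 1-h challenge, 1-h detection, room temperature · Measured by – Eu-cAMP/anti-cAMP TR-FRET, emission 671 nm · Replicates – singlicate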
MC4R barr agon – human MC4R agonism via beta-arrestin | U2OS MC4R beta-arrestin complementation, luminescence; percent of melanotan II response, DMSO zero | 360,000 tested, 0.98% active | activation, % at 8.9 µM | P32245;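 active = activation above a per-plate cutoff, the mean activation of sample wells on that plate plus 3 SD, cut at about 8% in these data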
NALP1 inh – blocks the NALP1 inflammasome reconstituted in yeast. inhibition, % at 10 µM. S. cerevisiae NALP1/ASC/caspase-1 growth, X-gal OD620, 72 h. 280,000 tested, 0.61% active. AID 2071; in the data active = inhibition mostly above about 24%, no sharp cut-off; inactive = mostly below about 32%
NLRP3 yeast inh – blocks the NALP3 inflammasome reconstituted in yeast; Yeast reconstituted NLRP3/ASC/caspase-1, beta-gal luminescence, 24 h; inhibition, % at 10 µM; AID 2825; 330,000 tested, 0.39% active;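 active = inhibition of 50% or more; inactive = inhibition below 50%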;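 also: plate controls were induced DMSO wells for no effect and uninduced yeast grown without galactose for full effect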
TbMetRS inhib – blocks T. brucei methionyl-tRNA synthetase activity | 360,000 tested, 0.4% active | purified T. brucei MetRS, ATP depletion, Kinase-Glo luminescence | AID 624268 | inhibition, % at 11.9 µM;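 active = inhibition above a per-plate cutoff of the control wells' mean inhibition plus 3 SD, cut at about 5.5% in these data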;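 also: 0% = DMSO wells median and 100% = median of wells with control inhibitor compound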
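assay system = parasite MetRS enzyme | timing = 15 min preincubation, 2 h reaction, all 25 °C | evaluation = percent inhibition relative to median high and low control wells | medium = HEPES buffer containing pyrophosphatase, BSA, spermine, DTT | compound = single dose, 11.9 µM final nominal, 0.9% final DMSO | detection = Kinase-Glo luminescence, ATP depletion format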
A1 inh – inhibitors of the anti-apoptotic protein A1, read as caspase activation. 330,000 tested, 0.066% active. caspase activation, % (no concentration beside the values). AID 2462. MEF A1-2A-BIM cells, Caspase-Glo 3/7 luminescence, 3 h; percent of clofoctol response, vehicle zero;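 active = over half of replicate activation scores above 10%, or exactly half above 10 with the replicate mean above 10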
MC4R barr conf – human MC4R beta-arrestin agonism confirmation; shares compounds with MC4R barr agon; U2OS MC4R beta-arrestin recruitment, luminescence; scaled DMSO 0%, Melanotan II 100%; activation, % at 8.9 µM; 2,400 tested, 31% active; AID 602192;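 active = mean activation across replicates above the hit cutoff set in the earlier primary screen, cut at about 8% in these data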
MOR-DOR barr ag – activates mu-delta opioid heterodimer, MC4R agonist counter-screen. AID 602194. activation, % at 9.2 µM. shares compounds with MC4R barr agon. U2OS PathHunter beta-arrestin, beta-gal luminescence; percent of deltorphin B response, DMSO zero. 2,400 tested, 5.8% active;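 active = mean activation across replicates exceeds the hit threshold derived in the earlier primary screen, cut at about 18% in these data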;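 also: 100% = deltorphin B at 0.9 µM final and 0% = DMSO alone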
The depositor's hits bear a star; ? = inconclusive; . = no result shown. Hits are enriched below; roughly 2.5% of the tested compounds scored in any of these assays.

SMILES | MC4R antag cAMP | MC4R barr agon | NALP1 inh | NLRP3 yeast inh | TbMetRS inhib | A1 inh | MC4R barr conf | MOR-DOR barr ag
CC1CCC(N(C)C(=O)CN2C(=O)NC(c3ccccc3)(c3ccccc3)C2=O)CC1 (stereo not drawn) | 2 | 1 | . | . | 0 | . | . | .
COc1ccc(C(=O)COC(=O)c2c(-c3ccccc3)noc2C)c(OC)c1 | 7 | 14* | . | -5 | 0 | 2 | 0 | 2
CC(=O)n1cc(Nc2ccccc2C(=O)O)c2ccccc21 | -5 | -1 | -11 | 14 | -1 | 0 | . | .
Nc1cc(Cl)ccc1C(=O)OCC(=O)NC1CCCCCCC1 | -5 | -1 | . | 26 | 0 | 0 | . | .
O=C(OCC(=O)N1CCCCC1)c1ccc2c(c1)C(=O)N(Cc1ccco1)C2=O | 1 | -1 | . | 1 | 0 | 0 | . | .
Nc1nonc1-n1nnc(C(=O)N/N=C/c2ccc(OCc3ccc(F)cc3)cc2)c1COc1ccccc1 | 20 | 19* | . | 10 | 0 | 2 | 8 | 3
COc1ccc(N2CC(O)=C(c3nc(-c4ccc(F)cc4)cs3)C2=N)cc1Cl | 10 | 11* | 11 | -1 | 0 | 2 | 13* | 3
O=C(CCl)NC(Cc1ccccc1)C(=O)OCC(=O)c1ccc(-c2ccccc2)cc1 (stereo not drawn) | 10 | 14* | . | . | 0 | . | 2 | 6
CN(Cc1ccccc1)C(=O)c1ccc(NC(=O)Cc2ccc(NC(=O)C3CCCN(C(=O)CCc4ccccc4)C3)cc2)cc1 (stereo not drawn) | -4 | 0 | . | . | 0 | . | . | .
COC(CN(C)C(=O)c1cn(C)c2ccc(S(=O)(=O)N(C)C3CCCCC3)cc2c1=O)OC | 10 | -2 | -5 | 0 | 0 | -1 | . | .
CNC[C@H]1Oc2c(NS(=O)(=O)c3cccs3)cccc2C(=O)N([C@H](C)CO)C[C@@H]1C | 8 | 0 | . | 2 | 0 | 0 | . | .
O=C(c1ccc(COc2ccc3ccccc3c2)o1)N1N=C(C(F)F)CC1(O)C(F)F (stereo not drawn) | -4 | 30* | . | 9 | -1 | 3 | 16* | 6
Cc1cc(-c2nn3c(-c4ccccc4)nnc3s2)c2ccccc2n1 | -33 | 0 | 37 | 10 | -1 | 1 | . | .
CCCN(CCC)Cc1c(C(=O)N/N=C/c2ccc(C)o2)nnn1-c1nonc1N | 6 | 13* | 14 | -9 | 0 | 1 | 3 | 14
CC(C)(C)C1CCC(C(=O)Nc2ccccc2)CC1 (stereo not drawn) | -5 | 10* | 10 | 42 | -1 | 0 | 2 | 6
CN(Cc1ccccc1F)C(=O)CNC(=O)Cc1cccc2ccccc12 | 3 | -2 | 2 | 12 | 0 | 0 | . | .
COc1ccc(-c2csc(C3=C(O)CN(Cc4ccc(Cl)cc4)C3=N)n2)cc1OC | 6 | 102* | 3 | 16 | 0 | -2 | 21* | 11
CCOc1ccc(OCc2ccc(C(=O)N3N=C(C(F)F)CC3(O)C(F)F)o2)cc1 (stereo not drawn) | 3 | 8 | 10 | -1 | -2 | 0 | . | .
CCOc1cc(N2CCOCC2)c(OCC)cc1NC(=O)c1cc(-c2ccco2)nc2ccccc12 | 13 | 14* | 4 | 2 | 0 | 0 | 9.2* | 15
CCN(CC(=O)Nc1c(F)cccc1F)C(=O)C1CCCO1 (stereo not drawn) | 12 | 0 | . | . | 0 | . | . | .
CCCCc1c(Cc2ccccc2)ncn1CCc1ccccc1OC | . | . | . | . | -1 | . | . | .
C[C@@H]1CN([C@@H](C)CO)C(=O)CCCn2nncc2CO[C@H]1CN(C)S(=O)(=O)c1ccccc1C#N | 3 | -2 | . | . | -1 | . | . | .
Cc1ccc(NC(=O)COc2coc(CN3CCc4ccccc43)cc2=O)cc1Cl | 8 | 12* | . | 8 | 0 | 1 | 5 | 25*
COCCn1c(=NC(=O)c2sc3ccccc3c2Cl)sc2cc(S(N)(=O)=O)ccc21 | 25 | 4 | 44 | -2 | -2 | 0 | . | .
COc1ccc(C(=O)COC(=O)c2ccc(-n3cnnn3)cc2)c(OC)c1 | 11 | 13* | . | 5 | 0 | 0 | 5 | 6
SMILES | MC4R antag cAMP | MC4R barr agon | NALP1 inh | NLRP3 yeast inh | TbMetRS inhib | A1 inh | MC4R barr conf | MOR-DOR barr ag
CCOC(=O)c1cc(=O)n2c(nc3ccccc32)[nH]1 | -1 | -2 | . | 15 | 0 | -8 | . | .
O=c1cc(-c2ccc(O)c(O)c2)oc2ccc3ccccc3c12 | -1 | 1 | . | 25 | 0 | . | . | .
COc1ccc(-c2cc(NC(C)=O)c3ncc(-c4ccc(OC)c(OC)c4)n3c2)c(OC)c1 | -14 | 6 | . | . | 0 | . | . | .
N=C1C(c2nc(-c3ccc(F)cc3)cs2)=C(O)CN1Cc1ccc(Cl)cc1 | 11 | 14* | 3 | -9 | -1 | -1 | 5 | 7
O=C(N/N=C/c1c[nH]c2ccccc12)C1CC1(c1ccccc1)c1ccccc1 (stereo not drawn) | 13 | 19* | 20 | 4 | 1 | 0 | 16* | 8
O=c1cc(-c2ccccc2)oc2ccc3ccccc3c12 | 3 | 10.0* | . | . | 0 | . | 9.5* | 4
CCOC(=O)c1cc(-c2csc(Nc3ccccc3Cl)n2)on1 | 28 | 0 | 15 | 9 | 0 | -1 | . | .
O=C(N/N=C/c1ccccc1)c1ccc(OCc2ccccc2)cc1 | 0 | 12* | -2 | 7 | -1 | -1 | 3 | 4
Cc1cccc(S(=O)(=O)c2c(N)n(/N=C/c3ccccc3)c3nc4ccccc4nc23)c1 | 8 | 0 | 11 | 5 | -1 | 0 | . | .
Cc1ccc(COc2ccc(/C=N/NC(=O)c3nnn(-c4nonc4N)c3COc3ccc(F)cc3)cc2)cc1 | 3 | -2 | . | 9 | -1 | -1 | . | .
COc1ccc(-c2cc(NC(C)=O)c3ncc(-c4ccc(F)cc4)n3c2)cc1OC | 14 | 22* | . | . | 0 | . | 26* | 6
COc1ccc(-c2cnc3c(NC(C)=O)cc(-c4cc(F)ccc4OC)cn23)cc1OC | -19 | 19* | . | . | -1 | . | 27* | 2
COc1ccc(F)cc1-c1cc(NC(C)=O)c2ncc(-c3cc(OC)c(OC)c(OC)c3)n2c1 | -54 | 11* | . | . | 0 | . | 9.7* | 8
O=C(COC(=O)/C=C/c1ccc(C(F)(F)F)cc1)NCC1CCCCC1 | 10 | -2 | . | 17 | 0 | 1 | . | .
CC1(c2nnnn2-c2ccc3c(c2)OCCO3)CCC(=O)N1C1CC1 (stereo not drawn) | . | . | . | . | 0 | . | . | .
CCN(CC)CCOC(=O)c1cc(Cl)c(N)cc1OC | 19 | 0 | . | 19 | 0 | ? | . | .

Bioassay records (PubChem BioAssay)
